Laboratory results taken from ChEMBL document CHEMBL5030538 (J Med Chem, 2021).
The source made the active and inactive calls. No cut-off for these calls is given here.

What was measured:
[1] = Displacement of [3H]-DTG from sigma 2 receptor in guinea pig brain membranes after 120 mins by microbeta scintillation counting method
HREC [2] = experiment: Antiangiogenic activity against HREC cells assessed as inhibition of tube formation measured after 24 hrs by matrigel based tube formation assay; assay type: functional, cell-based; conditions: Homo sapiens
HREC [3] = experiment: Antimigratory activity against VEGF-A stimulated HREC assessed as inhibition of cell motility at 5 uM in presence of AC927 measured after 48 hrs by wound closure assay; assay type: functional; conditions: Homo sapiens
Method in brief: (§1)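 Primary HREC grown to confluence were scratched to make a 1 mm wound and washed with PBS. They were then incubated 48 h at 37 °C in complete medium with 80 ng/mL VEGF-A and 5 μM compound, alone or with 2 μM PTZ or 2 μM AC927. Wounds were photographed by phase contrast at 0, 24 and 48 h, and closure taken as the distance both fronts moved into the wound. Mean ± SEM of three independent experiments, three wells each.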

HREC [4] = experiment: Antimigratory activity against VEGF-A stimulated HREC assessed as wound closure at 5 uM measured after 48 hrs by wound closure assay; assay type: functional, tissue-based; conditions: Homo sapiens
Method in brief: as §1

HREC [5] = experiment: Antimigratory activity against VEGF-A stimulated HREC assessed as wound closure at 5 uM in presence of PTZ measured after 48 hrs by wound closure assay; assay type: functional, tissue-based; conditions: Homo sapiens
Method in brief: as §1

[6] = Antiproliferative activity against VEGF-A stimulated human retinal endothelial cell assessed as reduction in cell viability measured after 24 hrs by MTT assay; assay type: functional; conditions: HREC
[7] = Antiproliferative activity against VEGF-A stimulated human retinal endothelial cell assessed as reduction in cell viability measured after 48 hrs by MTT assay; assay type: functional; conditions: HREC
[8] = Antiproliferative activity against VEGF-A stimulated human retinal endothelial cell assessed as reduction in cell viability measured after 72 hrs by MTT assay; assay type: functional; conditions: HREC
[9] = Antiangiogenic activity against VEGF-A stimulated human retinal endothelial cell assessed as cell proliferation measured after 48 hrs by crystal violet assay; assay type: functional; conditions: HREC
Method in brief: (§2)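 They were then treated at 5 μM with or without 80 ng/mL VEGF-A, with DMSO as vehicle. Cells were PBS-washed, fixed in 4% paraformaldehyde, stained with 0.5% crystal violet in 20% methanol, extracted with 10% acetic acid and read at 570/590 nm. Proliferation is given as % of vehicle; triplicate.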

[10] = Antiangiogenic activity against VEGF-A stimulated Human endothelial cell assessed as cell proliferation measured after 72 hrs by crystal violet assay; assay type: functional, tissue-based
[11] = Antiangiogenic activity against VEGF-A stimulated human retinal endothelial cell assessed as cell proliferation measured after 24 hrs by crystal violet assay; assay type: functional; conditions: HREC
Method in brief: as §2

Row | Structure (SMILES) | Ki [1] | Activity (HREC [2]) | Activity (HREC [3]) | Activity (HREC [4]) | IC50 [9] | IC50 [10] | also measured
1 | O[C@H](CCCN1CCC(O)(c2ccc(Cl)cc2)CC1)c1ccc(F)cc1 | 32 nM | – | – | – | – | – | –
2 | CCCC(CCC)C(=O)O[C@@H](CCCN1CCC(O)(c2ccc(Cl)cc2)CC1)c1ccc(F)cc1 | – | Active | inactive | Active | – | – | –
3 | CCCC(CCC)C(=O)O[C@H](CCCN1CCC(O)(c2ccc(Cl)cc2)CC1)c1ccc(F)cc1 | – | Active | inactive | Active | – | – | Activity (HREC [5]): inactive
4 | CCCC(CCC)C(=O)OC(CCCN1CCC(O)(c2ccc(Cl)cc2)CC1)c1ccc(F)cc1 (racemic) | 124 nM | Active | – | Active | – | – | –
5 | OC(CCCN1CCC(O)(c2ccc(Cl)cc2)CC1)c1ccc(F)cc1 (racemic) [HYDROXYHALOPERIDOL] | – | – | – | – | 129 µM | 69.2 µM | IC50 [6]: > 200 µM; IC50 [7]: 128 µM; IC50 [8]: 69 µM
6 | CCCC(CCC)C(=O)O [VALPROIC ACID] | – | – | – | – | 1450 µM | 1380 µM | IC50 [11]: 1.23 mM
